Screens (PubChem)
INS-1E rescue = rescue of cytokine-induced death in INS-1E beta cells. AID 488910. 20,000 compounds, 0.1% hits. INS-1E cytokine-induced death, ATP luminescence, 48 h; normalised: neutral wells 0, positive control 100. protection from cytokine-induced ATP loss, % at 10 µM;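 active means mean replicate protection from cytokine-induced ATP loss at least 50% and at least 75% of replicates each reaching 50%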
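Assay system: INS-1E rat cells / Quantity: 8000 cells per well / Medium: RPMI without phenol red, 5% FBS / Probe or stimulus: three-cytokine cocktail (IFN-γ, TNF-α, IL-1β) / Dosing: one compound concentration, pin transfer / Timing: 48 h co-treatment, 10 min post-lysis read / Technique: CellTiter-Glo luminescence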
T cruzi intra = blocks T. cruzi growth inside host cells; intracellular Trypanosoma cruzi in host cells, plate reader; activity score (inhibition), % at 5.01 µM; 22,000 compounds, 4.9% hits; in the data active means activity score above about 55%;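 further: parasites and compound incubated about four days before reading; 0% = median of neutral control wells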
A1 apoptosis 2 = blocks A1, raising caspase activity | MEF A1-2A-BIM cells, caspase-Glo luminescence, 3 h; percent of clofoctol response, DMSO zero | caspase activation, % (test concentration not listed) | 24,000 tested, under 10 active | AID 2465; in the data active means caspase activation above about 5.9%
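system = A1-2A-BIM-expressing MEF cells | quantity = 2500 MEF cells/well | dosing = 50 nL compound per well, pinned | schedule = overnight cell settling, then 3 h compound exposure, 37 °C | signal = luminescence from DEVD-luciferin Caspase-Glo reagent, 1:1 in 50 mM HEPES, 1 h RT | read-out = Caspase-3/7 activation, seen as rise in luminescence signal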
* = called active by the depositor; nt = no result shown. Only a selection was taken, and hits are over-represented in it overall.

SMILES | INS-1E rescue | T cruzi intra | A1 apoptosis 2
C[C@H](CO)N1C[C@H](C)[C@H](CN(C)Cc2ccc(C(F)(F)F)cc2)Oc2ccc(NC(=O)Nc3ccc(F)cc3)cc2C1=O | nt | 58* | -2
CC(C)NC(=O)N(C)C[C@@H]1Oc2ccc(NC(=O)Nc3ccc(C(F)(F)F)cc3)cc2C(=O)N([C@@H](C)CO)C[C@H]1C | -3 | 3 | 0
CNC[C@@H]1Oc2ncc(-c3cccc(C(F)(F)F)c3)cc2C(=O)N([C@H](C)CO)C[C@@H]1C | nt | 54 | -1
C[C@@H]1CCCCO[C@@H](CN(C)S(=O)(=O)c2ccccc2)[C@H](C)CN([C@H](C)CO)C(=O)c2cc(NS(=O)(=O)c3cn(C)cn3)ccc2O1 | nt | nt | 1
C[C@@H]1CN([C@H](C)CO)C(=O)c2cccc(NC(=O)c3ccc(-c4nccs4)cc3)c2O[C@H]1CN(C)Cc1ccc2c(c1)OCO2 | -4 | 45 | nt
C[C@H]1CN([C@@H](C)CO)C(=O)c2cccc(NC(=O)Nc3ccc(F)cc3)c2O[C@@H]1CN(C)C(=O)Nc1ccc(C(F)(F)F)cc1 | 1 | -1 | -1
COc1ccc(S(=O)(=O)Nc2ccc3c(c2)CC(=O)N([C@H](C)CO)C[C@H](C)[C@H](CN(C)C(=O)Nc2ccc4c(c2)OCO4)O3)cc1 | 5 | 5 | 0
C[C@@H]1CN([C@@H](C)CO)C(=O)c2cccc(NC(=O)c3ccc(-c4nccs4)cc3)c2O[C@@H]1CN(C)Cc1ccc(Oc2ccccc2)cc1 | -76 | 40 | -1
C[C@@H]1CN([C@@H](C)CO)C(=O)c2cc(NC(=O)Cc3cn(C)c4ccccc34)ccc2O[C@@H]1CN(C)Cc1ccc(Cl)c(Cl)c1 | -33 | 11 | -1
COc1ccc(NC(=O)Nc2ccc3c(c2)C(=O)N([C@H](C)CO)C[C@@H](C)[C@@H](CN(C)Cc2ccc4c(c2)OCO4)O3)cc1 | nt | -14 | nt
COc1ccc(NC(=O)Nc2cccc3c2O[C@@H](CN(C)Cc2ccc(C(=O)Nc4ccccc4N)cc2)[C@H](C)CN([C@@H](C)CO)C3=O)cc1 | -2 | 77* | nt
C[C@@H]1CN([C@@H](C)CO)C(=O)c2cccc(NC(=O)c3nc4ccccc4s3)c2O[C@@H]1CN(C)S(=O)(=O)c1ccccc1 | -40 | 60* | nt
COc1ccc(S(=O)(=O)Nc2ccc3c(c2)CC(=O)N([C@H](C)CO)C[C@@H](C)[C@H](CN(C)Cc2ccc4c(c2)OCO4)O3)cc1 | 3 | 66* | nt
C[C@H](CO)N1C[C@H](C)[C@@H](CN(C)Cc2ccc3c(c2)OCO3)Oc2c(NC(=O)Nc3ccc(C(F)(F)F)cc3)cccc2C1=O | -36 | 83* | nt
C[C@@H]1CN([C@H](C)CO)C(=O)c2cccc(NC(=O)Nc3ccccc3)c2O[C@H]1CN(C)Cc1ccc(C(F)(F)F)cc1 | -18 | 33 | 0
COc1ccc(S(=O)(=O)N(C)C[C@H]2Oc3ccc(NC(=O)CCCN(C)C)cc3C(=O)N([C@H](C)CO)C[C@@H]2C)cc1 | 8 | -11 | 0
COc1ccc(NC(=O)N(C)C[C@@H]2Oc3c(NC(=O)Nc4ccc(C(F)(F)F)cc4)cccc3C(=O)N([C@H](C)CO)C[C@H]2C)cc1 | -12 | 60* | -1
O=C(NO)c1ccc(C(=O)N/N=C/c2cccc(OCCO)c2)cc1 | 8 | -11 | -1
C[C@@H]1CN([C@@H](C)CO)C(=O)c2cccc(NC(=O)NC3CCCCC3)c2O[C@@H]1CN(C)C(=O)Nc1cccc2ccccc12 | -8 | 23 | -2
COc1ccc(S(=O)(=O)Nc2ccc3c(c2)CC(=O)N([C@@H](C)CO)C[C@H](C)[C@H](CN(C)Cc2ccccc2)O3)cc1 | 2 | 43 | 0
O=C1O[C@@H](c2ccccc2)[C@@H](c2ccccc2)N2[C@@H](c3ccc(OCCO)cc3)[C@]3(C(=O)Nc4ccc(C#CC5=CCCCC5)cc43)[C@@H](C(=O)O)[C@H]12 | nt | nt | 0
C[C@@H]1CN([C@H](C)CO)C(=O)Cc2cc(NC(=O)Nc3ccc(F)cc3)ccc2O[C@H]1CN(C)Cc1ccc(C(=O)Nc2ccccc2N)cc1 | 1 | 33 | nt
C[C@H](CO)N1C[C@H](C)[C@@H](CN(C)C(=O)Nc2ccc(F)cc2)Oc2c(NC(=O)Nc3ccc(C(F)(F)F)cc3)cccc2C1=O | -8 | 5 | 0
Cc1ccc(S(=O)(=O)N(C)C[C@H]2Oc3ccc(NC(=O)Nc4cccc5ccccc45)cc3CC(=O)N([C@@H](C)CO)C[C@H]2C)cc1 | -5 | 67* | 2
O=C(NO)c1ccc(C(=O)N/N=C/c2cc3ccccc3n2S(=O)(=O)c2ccccc2)cc1 | nt | nt | 1
C[C@@H]1CN([C@H](C)CO)C(=O)Cc2cc(NS(=O)(=O)c3ccccc3)ccc2O[C@@H]1CN(C)Cc1ccc(-c2ccccc2)cc1 | -26 | 71* | 2
COc1ccc(S(=O)(=O)Nc2ccc3c(c2)CC(=O)N([C@@H](C)CO)C[C@@H](C)[C@H](CN(C)Cc2ccccc2)O3)cc1 | nt | nt | -1
